Compound activity from PubChem BioAssay.
In the library only some 2.2% were active in any assay of this set; here they are far more common.
core dimer inh: HCV core protein dimerization inhibition; TR-FRET GST/Flag-core106 dimerization, 1536-well; inhibition, % at 5 µM; actives 0.33% (n = 300,000); AID 1899;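 active means inhibition above the mean of all tested compounds plus 3 SD, set per screening campaign, cut at about 45% in these data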
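Material: Tagged HCV core106 pair (GST and Flag) | Amount: GST-core106 13.5 nM, Flag-core106 17 nM | Medium: KF-containing HEPES buffer, pH 7.45, DTT, CHAPS, BSA | Reagent: Eu donor and XL665 acceptor anti-tag antibodies | Schedule: 4 h at 22.5 °C | Technique: Time-resolved FRET, ex 340 nm, em 617 and 671 nm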
NS3 helicase inh: blocks Hepatitis C virus NS3 helicase unwinding; NS3 helicase DNA unwinding, Cy5 molecular beacon fluorescence; inhibition, % at 10.9 µM; actives 0.56% (n = 290,000); AID 1800;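 active means inhibition above the mean of all tested compounds plus 3 SD, set per campaign, cut at about 35% in these data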
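Control set: DMSO versus 110 µM thioflavine S; Material: NS3 helicase fragment of HCV; Measured by: Cy5 fluorescence at 0 and 60 min, beacon hairpin quenching; Read-out basis: percent inhibition from t60/t0 fluorescence ratio; Times: reaction time 60 min, 25 °C; Repeats: single replicate; Compound dosing: single dose, 10.9 µM nominal final, DMSO 0.8% final.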
GPR7 antagonist: blocks human GPR7 receptor signaling; actives 1.1% (n = 290,000); inhibition, % at 4.4 µM; AID 1861; GPR7-expressing cells, fluorescence antagonist assay; in the data active means inhibition above about 16%, passing the limit was not always enough;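 further: cells stimulated with the agonist NPW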
Target sequence (P48145 whole entry, looked up): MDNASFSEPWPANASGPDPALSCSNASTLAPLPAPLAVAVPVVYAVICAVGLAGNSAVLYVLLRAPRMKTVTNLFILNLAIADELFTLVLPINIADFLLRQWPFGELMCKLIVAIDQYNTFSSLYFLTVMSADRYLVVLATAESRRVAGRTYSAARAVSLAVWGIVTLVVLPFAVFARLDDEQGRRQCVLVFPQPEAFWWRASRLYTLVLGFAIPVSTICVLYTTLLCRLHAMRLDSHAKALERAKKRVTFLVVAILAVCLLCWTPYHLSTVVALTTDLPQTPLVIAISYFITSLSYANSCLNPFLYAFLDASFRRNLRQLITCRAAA
GRK2 aptamer HTS: blocks RNA aptamer binding to human GRK2 | P25098 | bead flow cytometry, FAM-aptamer displacement from GRK2 | inhibition of aptamer binding, % at 10 µM | actives 0.59% (n = 330,000);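 active means inhibition of aptamer binding above 40%, roughly 3 SD of noise, on plates passing a quality check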;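 further: median bead fluorescence of bound FAM aptamer so fluorescent compounds give negative values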
FID counter: fluorescent intercalator displacement, NS3 helicase counter-screen. DNA fluorescent intercalator displacement, fluorescence. inhibition, % at 7.9 µM. actives 0.17% (n = 290,000). AID 1845; in the data active means inhibition above about 37%;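 further: higher means more ethidium bromide displaced from hairpin DNA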
DAGLB inhibitor: blocks human DAGLB lipase activity | AID 504411 | inhibition, % at 5.17 µM | actives 0.059% (n = 340,000) | HEK293T DAGLB membrane lysate, EnzChek fluorogenic substrate; in the data active means inhibition above about 34%
GRK2 CP1: confirmation of human GRK2 inhibitors displacing RNA aptamer; actives 4% (n = 2,000); shares compounds with GRK2 aptamer HTS; aptamer displacement, % at 10 µM; bead-bound GRK2, FAM-aptamer displacement, flow cytometry;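 active means aptamer displacement above 40%, near three times the noise of non-fluorescent compounds, on plates passing quality checks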;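 further: negative values mostly reflect intrinsic compound fluorescence rather than true enhancement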
Aptamer quench: quenches fluorescent RNA aptamer, GRK2 hit artifact; shares compounds with GRK2 aptamer HTS; Fluorescent RNA aptamer beads, quenching, flow cytometry; stronger effect = higher value; fluorescence change (kMESF span), kMESF (no concentration beside the values); 110 tested, under 10 active;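 active means compounds whose bead fluorescence drops by more than 37 kMESF across the dose range, marking them as dye quenchers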
Aptamer quench SP: quenches fluorescent RNA aptamer, GRK2 hit artifact; fluorescence response (% of DMSO), % at 10 µM; Carboxyfluorescein RNA aptamer on beads, flow cytometry quenching; stronger effect = lower value; shares compounds with GRK2 aptamer HTS; 2,000 tested, under 10 active; AID 504580;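 active means compounds that quench the bead-bound fluorescent RNA probe, cutting fluorescence to under half of the solvent control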;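 further: counterscreen run without GRK2 so only probe quenching by compound is measured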
Hits are given with their value.

How did O=C(N/N=C/c1c[nH]c2ccccc12)c1sc2ccccc2c1Cl do in these assays?
core dimer inh: inactive; NS3 helicase inh: inactive; GPR7 antagonist: inactive; GRK2 aptamer HTS: inactive; FID counter: inactive; DAGLB inhibitor: inactive

Results for Cc1cc(NC(=O)C2CCN(S(=O)(=O)c3cnc[nH]3)CC2)ccc1Br ?
core dimer inh: inactive; NS3 helicase inh: inactive; GPR7 antagonist: inactive; GRK2 aptamer HTS: 43; FID counter: inactive; DAGLB inhibitor: inactive; GRK2 CP1: inactive; Aptamer quench SP: inactive

What do the screens show for `Cn1c(=O)c2c(ncn2CC(=O)N2CCc3ccccc3C2)n(C)c1=O`?
core dimer inh: inactive; NS3 helicase inh: inactive; GPR7 antagonist: inactive; GRK2 aptamer HTS: 58.0; FID counter: inactive; DAGLB inhibitor: inactive; GRK2 CP1: inactive; Aptamer quench SP: inactive

How did CC(C)OC(=O)CSc1nnc(Cc2ccccc2)n1Cc1ccco1 do in these assays?
core dimer inh: inactive; NS3 helicase inh: inactive; GPR7 antagonist: inactive; GRK2 aptamer HTS: inactive; FID counter: inactive; DAGLB inhibitor: inactive

Results for CCn1cc(S(=O)(=O)NC2CCCCC2)cn1 ?
core dimer inh: inactive; NS3 helicase inh: inactive; GPR7 antagonist: inactive; GRK2 aptamer HTS: inactive; FID counter: inactive; DAGLB inhibitor: inactive

How did COC(=O)c1ccc(N2CCc3ccccc32)c([N+](=O)[O-])c1 do in these assays?
core dimer inh: inactive; NS3 helicase inh: inactive; GPR7 antagonist: inactive; GRK2 aptamer HTS: 52.0; FID counter: inactive; DAGLB inhibitor: inactive; GRK2 CP1: inactive; Aptamer quench SP: inactive

Results for Cc1cc(Cl)ccc1N(CC(=O)NCc1ccc2c(c1)OCO2)S(C)(=O)=O ?
core dimer inh: inactive; NS3 helicase inh: inactive; GPR7 antagonist: inactive; GRK2 aptamer HTS: 100.0; FID counter: inactive; GRK2 CP1: inactive; Aptamer quench SP: inactive

Results for COc1ccc(NC(=O)Nc2ccccc2OC)cc1 ?
core dimer inh: inactive; NS3 helicase inh: inactive; GPR7 antagonist: inactive; GRK2 aptamer HTS: inactive; FID counter: inactive; DAGLB inhibitor: inactive

What do the screens show for `CCOC(=O)CSC1=N/C(=C\c2ccc(OC)c(OC)c2)C(=O)N1C`?
core dimer inh: inactive; NS3 helicase inh: inactive; GPR7 antagonist: inactive; GRK2 aptamer HTS: inactive; FID counter: inactive; DAGLB inhibitor: inactive

How did FC(F)(F)c1ccccc1CN1CCCC(N2CCN(c3ccccc3)CC2)C1 (centres undefined) do in these assays?
core dimer inh: inactive; NS3 helicase inh: inactive; GPR7 antagonist: inactive; GRK2 aptamer HTS: inactive; FID counter: inactive; DAGLB inhibitor: inactive

What do the screens show for `COc1ccc(CC(=O)NNC(=O)COc2ccc(F)cc2)cc1S(=O)(=O)N1CCOCC1`?
GRK2 aptamer HTS: 41; DAGLB inhibitor: inactive; GRK2 CP1: inactive; Aptamer quench SP: inactive

How did CCN(CC(=O)NC1CCS(=O)(=O)C1)C(=O)c1cc(OC)c(OC)c(OC)c1 (centres undefined) do in these assays?
GRK2 aptamer HTS: 60; DAGLB inhibitor: inactive; GRK2 CP1: inactive; Aptamer quench SP: inactive

How did CC(C)(C)c1nnc(NC(=O)CCS(=O)(=O)c2ccccc2)s1 do in these assays?
core dimer inh: inactive; NS3 helicase inh: inactive; GPR7 antagonist: inactive; GRK2 aptamer HTS: inactive; FID counter: inactive; DAGLB inhibitor: inactive; GRK2 CP1: inactive; Aptamer quench SP: inactive

What do the screens show for `COCCN(C(=O)COC(=O)c1ccc(C)s1)c1c(N)n(Cc2ccccc2)c(=O)[nH]c1=O`?
core dimer inh: inactive; GRK2 aptamer HTS: inactive; DAGLB inhibitor: inactive

What do the screens show for `CC(Oc1ccccc1)C(=O)N1CCN(c2ccc(N3CCOCC3)nn2)CC1` (centres undefined)?
core dimer inh: inactive; GRK2 aptamer HTS: inactive; DAGLB inhibitor: inactive; GRK2 CP1: inactive; Aptamer quench SP: inactive
